Most compounds without a hit are left out; they make up all but 0.94% or so of the library.
NPR1 activator = GC-A (human) enzyme activation; P16066; 370,000 compounds, 0.14% hits; AID 1671463; activation, % at 10 µM; HEK293 GC-A cells, cGMP TR-FRET, EC30 ANP; 0% at EC30 ANP, 100% saturating ANP; in the data active means activation above about 40%
GC-B act = GC-B (human) receptor activation; HEK293-GC-B cells, CNP EC30, cGMP TR-FRET; 0% at EC30 CNP, 100% saturating CNP; activation, % at 10 µM; 370,000 compounds, 0.11% hits;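 active means activation at 10 µM reaching about 35% in either raw or pattern-adjusted values, limit read from the data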
GalR3 antag = antagonists of human GalR3; O60755; HEK293 GalR3-CNG cAMP membrane potential fluorescence; galR3 body fused to GalR1 C-terminus; inhibition, % at 3 µM; 360,000 compounds, 0.44% hits; AID 651719;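 active means inhibition above the screen-wide average plus 3 SD, cut at about 13% in these data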;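 further: forskolin and galanin both at EC90 stimulate the cells; cAMP rise reported by CNG channel membrane potential dye signal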
Arr AP2 block = human beta-arrestin and AP2 interaction inhibition; FITC-arrestin peptide / GST-AP2 beads, flow cytometry; AP2 beta2 appendage carries R879A mutation; inhibition, % at 10 µM; 340,000 compounds, 0.31% hits; AID 504490;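 active means inhibition above a set limit, near 3 SD of compounds lacking own fluorescence, cut at about 54% in these data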
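System: GST-tagged AP2 beta2-adaptin appendage (R879A) on 4 µm glutathione beads / Reagent: FITC-arrestin peptide, 50 nM / Detection: HyperCyt-sampled flow cytometry, FL1 channel, ex 488/em 535 nm / Timing: 12 min plus 1 h, RT / Buffer or medium: PBS plus Tween 20 (0.05%) and BSA (0.1%)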
GalR3 conf = GalR3 (human) antagonism, confirmation; inhibition, % at 3 µM; AID 652245; 1,600 compounds, 59% hits; HEK293 GalR3 CNG cAMP biosensor, membrane potential fluorescence; galR3 fused to GalR1 carboxy tail; challenged with forskolin and galanin at EC90; shares compounds with GalR3 antag;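 active means inhibition above the primary screen's cutoff, the mean inhibition of all screened compounds plus 3 SD, cut at about 13% in these data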
CNG parental = parental cell agonism counter-screen for GalR3 antagonists; activation, % at 3 µM; HEK293-CNG parental cells, cAMP membrane potential fluorescence; normalised: DMSO wells 0%, forskolin wells 100%; shares compounds with GalR3 antag; AID 652268; 1,600 compounds, 10% hits; in the data active means activation above about 1.3%
Numbers stand for hits.

Results for CC(=O)c1c(C)[nH]c(C(=O)OCC(=O)Nc2ccc(C)cc2[N+](=O)[O-])c1C ?
NPR1 activator: inactive; GC-B act: inactive; GalR3 antag: 13; GalR3 conf: 107; CNG parental: inactive

How did O=[N+]([O-])c1cccc(S(=O)(=O)c2ccc(N3CCCCC3)c([N+](=O)[O-])c2)c1 do in these assays?
NPR1 activator: inactive; GC-B act: inactive; GalR3 antag: inactive; Arr AP2 block: inactive

How did O=C(/C=C/c1cccc([N+](=O)[O-])c1)Nn1c(-c2ccccc2F)nc2ccccc2c1=O do in these assays?
NPR1 activator: inactive; GC-B act: inactive; GalR3 antag: 60.9; Arr AP2 block: inactive; GalR3 conf: 65.2; CNG parental: inactive

How did C1=CC2CC1CC2CN1CCN(Cc2ccccc2)CC1 (centres undefined) do in these assays?
NPR1 activator: inactive; GC-B act: inactive; Arr AP2 block: inactive; GalR3 conf: inactive; CNG parental: 1.8

Results for CCOc1ccc(S(=O)(=O)Nc2nc3ccccc3nc2N2CCN(C)CC2)cc1 ?
NPR1 activator: inactive; GC-B act: inactive; GalR3 antag: 20; Arr AP2 block: inactive; GalR3 conf: 17; CNG parental: inactive

What do the screens show for `Cc1cccc(-c2ncc(CN3CCN(C4CCCC4)C(CCO)C3)cn2)c1` (centres undefined)?
NPR1 activator: inactive; GC-B act: inactive; GalR3 antag: inactive; Arr AP2 block: inactive

Results for COc1cccc(C(=O)NCC2CCN(C(=O)C(=O)c3cc4ccccc4o3)CC2)c1 ?
NPR1 activator: inactive; GC-B act: inactive; GalR3 antag: inactive

How did CCC(=O)c1ccc(OCC(O)Cn2c(C)nc3ccccc32)cc1 (centres undefined) do in these assays?
NPR1 activator: inactive; GC-B act: inactive; GalR3 antag: 56.0; Arr AP2 block: inactive; GalR3 conf: inactive; CNG parental: inactive

Results for COc1ccc(OC)c(CN2C(=O)CN(S(C)(=O)=O)CC2(C)c2nnnn2C2CCCC2)c1 (centres undefined) ?
NPR1 activator: inactive; GC-B act: inactive

How did O=C(NCc1ccc(Cl)cc1)C(=O)c1cn(CC(=O)N2CCOCC2)c2ccccc12 do in these assays?
NPR1 activator: inactive; GC-B act: inactive; GalR3 antag: 19.3; Arr AP2 block: inactive; GalR3 conf: inactive; CNG parental: inactive

Results for Nc1ncnc2c(C3OC(CO)C(O)C3O)scc12 (centres undefined) ?
NPR1 activator: inactive; GC-B act: inactive; GalR3 antag: 61.4; Arr AP2 block: inactive; GalR3 conf: 47.0; CNG parental: inactive

Results for Cc1nc(N2N=C(c3ccc(Cl)cc3)CC2c2ccco2)sc1C(=O)N(C)C (centres undefined) ?
NPR1 activator: inactive; GC-B act: inactive; GalR3 antag: 21; Arr AP2 block: inactive; GalR3 conf: inactive; CNG parental: inactive

What do the screens show for `CCCCC[C@H](O)/C=C/[C@H]1CCC(=O)[C@@H]1CCCCCCC(=O)N1CCCCC1CO` (some centres undefined)?
NPR1 activator: inactive; GC-B act: inactive; GalR3 antag: 79; Arr AP2 block: inactive; GalR3 conf: 97; CNG parental: inactive

What do the screens show for `CCC(O)(c1ccc(NC(=O)OC(C)(C)C)cc1)c1cc(OC)cc(OC)c1` (centres undefined)?
NPR1 activator: inactive; GC-B act: inactive

Results for CCCCCCn1c2c(c(=N)c3c1CCC3)CCC2 ?
NPR1 activator: inactive; GC-B act: inactive; GalR3 antag: 35; Arr AP2 block: inactive; GalR3 conf: 21; CNG parental: inactive

What do the screens show for `C[C@]12Cc3ccccc3C1CC1=N[C@@H](c3ccc(C(F)(F)F)cc3)O[C@@]13C[C@@H]2C(=O)N3Cc1ccncc1` (some centres undefined)?
NPR1 activator: inactive; GC-B act: inactive; GalR3 antag: inactive

Results for O=C(Nc1ccc(-c2nc3ccccc3o2)cc1)c1ccc2c(c1)OCO2 ?
NPR1 activator: inactive; GC-B act: inactive; GalR3 antag: inactive; Arr AP2 block: inactive

What do the screens show for `COc1cc(S(=O)(=O)NCc2ccncc2)ccc1Br`?
NPR1 activator: inactive; GC-B act: inactive; GalR3 antag: 63; Arr AP2 block: inactive; GalR3 conf: 90; CNG parental: inactive

How did FC(F)(F)c1cc(-c2ccccc2)nc(N2CCCCCC2)n1 do in these assays?
NPR1 activator: inactive; GC-B act: inactive; GalR3 antag: 15; Arr AP2 block: inactive; GalR3 conf: inactive; CNG parental: inactive

What do the screens show for `CC(C)n1nnnc1C1(C)CN(S(C)(=O)=O)CC(=O)N1Cc1cccc(C(F)(F)F)c1` (centres undefined)?
NPR1 activator: inactive; GC-B act: inactive

How did COc1ccc(-c2cc(-c3n[nH]c(=S)n3-c3ccccc3OC)[nH]n2)cc1 do in these assays?
NPR1 activator: inactive; GC-B act: inactive; GalR3 antag: 22.1; Arr AP2 block: inactive; GalR3 conf: 16.9; CNG parental: inactive

What do the screens show for `O=C(N[C@H](C(=O)N1CCC[C@H]1C(=O)NCc1ccccc1)c1ccccc1)c1ccc(Cl)c(Cl)c1`?
NPR1 activator: inactive; GC-B act: inactive; GalR3 antag: inactive

What do the screens show for `CN(C(=O)c1ccc(S(=O)(=O)c2cccc(Cl)c2)c([N+](=O)[O-])c1)C1CCCCC1`?
NPR1 activator: inactive; GC-B act: inactive; GalR3 antag: 22; Arr AP2 block: inactive; GalR3 conf: inactive; CNG parental: inactive

Results for CCCCCCC(=O)NC1CCCCN(Cc2cccc(Cl)c2)C1=O (centres undefined) ?
NPR1 activator: inactive; GC-B act: inactive
